Test results published in ChEMBL document CHEMBL1150128, “New antioxidant hydroquinone derivatives from the algicolous marine fungus Acremonium sp” (J Nat Prod, 2002).
Values belong to the compound of their own block, whether it stands above or below them. Calls of active or inactive are those of the source. The calls are words filed in the database; no cut-off is given here.

Experiments:
[1] = molecular target: Human immunodeficiency virus type 1 reverse transcriptase (Human immunodeficiency virus 1) (UniProt Q72547); assay: Inhibition of HIV1 reverse transcriptase by ELISA
[2] = molecular target: Tyrosine-protein kinase Lck (Homo sapiens) (UniProt P06239); assay: Inhibition of p56lck by ELISA
[3] = Antioxidant activity assessed as inhibition of linolenic acid peroxidation at 37 ug/mL by TBARS assay; assay type: functional
Procedure, shortened: (§1)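 Linolenic acid methyl ester (70 mM stock in EtOH) is oxidized with sample (1 or 0.2 mg/mL ethanolic stock) in 50 mM phosphate buffer pH 7.2 with SDS and FeSO4 in 0.025 M HCl. Incubation is 50 °C for 30 min, then covered at 60 °C for 30 min, then room temperature for 4 min. Readout is A532 minus A600, with % inhibition calculated against sample blank, control and blank.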

[4] = test system: Radical scavenging activity; assay: Antioxidant activity assessed as DPPH free radical scavenging activity at 5 ug/mL; assay type: functional
Procedure, shortened: (§2)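 Ethanolic sample (1 mg/mL stock) is mixed with DPPH (1 mM stock) in EtOH, shaken briefly, and held at room temperature in the dark for 30 min. Radical scavenging is read as absorbance at 517 nm of sample versus control. Results are reported at the listed concentrations in µg/mL.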

[5] = test system: Radical scavenging activity; assay: Antioxidant activity assessed as DPPH free radical scavenging activity at 25 ug/mL; assay type: functional; procedure, shortened: as §2
[6] = test system: Radical scavenging activity; assay: Antioxidant activity assessed as DPPH free radical scavenging activity at 50 ug/mL; assay type: functional; procedure, shortened: as §2
[7] = test system: Radical scavenging activity; assay: Antioxidant activity assessed as DPPH free radical scavenging activity at 100 ug/mL; assay type: functional; procedure, shortened: as §2
[8] = test system: Radical scavenging activity; assay: Antioxidant activity assessed as DPPH free radical scavenging activity at 500 ug/mL; assay type: functional; procedure, shortened: as §2
[9] = Antioxidant activity assessed as inhibition of linolenic acid peroxidation at 7.4 ug/mL by TBARS assay; assay type: functional; procedure, shortened: as §1

Chain of Tyrosine-protein kinase Lck (Homo sapiens) (P06239 2-509 limits assumed): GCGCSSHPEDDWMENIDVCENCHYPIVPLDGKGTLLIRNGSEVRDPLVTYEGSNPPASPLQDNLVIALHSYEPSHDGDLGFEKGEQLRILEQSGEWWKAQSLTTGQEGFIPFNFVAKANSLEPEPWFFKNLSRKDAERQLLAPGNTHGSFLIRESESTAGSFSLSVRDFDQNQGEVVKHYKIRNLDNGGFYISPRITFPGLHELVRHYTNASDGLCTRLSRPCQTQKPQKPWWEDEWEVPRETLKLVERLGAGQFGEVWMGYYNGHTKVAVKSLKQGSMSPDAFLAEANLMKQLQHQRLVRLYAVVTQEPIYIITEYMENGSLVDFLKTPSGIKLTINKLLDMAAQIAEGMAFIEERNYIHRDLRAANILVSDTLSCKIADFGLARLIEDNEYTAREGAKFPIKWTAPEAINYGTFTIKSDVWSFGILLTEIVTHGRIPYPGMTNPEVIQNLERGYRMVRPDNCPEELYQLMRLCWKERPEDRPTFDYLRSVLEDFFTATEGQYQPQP

- Activity [1]: inactive
- Activity [2]: inactive
SMILES: CC(C)(O)C1Cc2cc(O)ccc2O1 (centres undefined)
- inhibition [3]: 15.9%
- Activity [4]: 35.3%
- Activity [5]: 85.8%
- Activity [6]: 89.1%
- Activity [7]: 90.2%
- Activity [8]: 90.4%

SMILES: COC(=O)CCC(C(=O)O)=C(C)C
- inhibition [9]: -8.6%
- Activity [6]: 3.4%
- Activity [7]: 10.3%
- Activity [8]: 35.1%

SMILES: C=C(C)C(CCC(=O)OC)C(=O)O (centres undefined)
- inhibition [9]: -8.6%
- Activity [6]: 3.4%
- Activity [7]: 10.3%
- Activity [8]: 35.1%

- Activity [1]: inactive
- Activity [2]: inactive
SMILES: C=C(C)C1Cc2c(O)ccc(O)c21 (centres undefined)
- inhibition [9]: 13.9%
- inhibition [3]: 35.5%
- Activity [4]: 26%
- Activity [5]: 85.5%
- Activity [6]: 90%
- Activity [7]: 90%
- Activity [8]: 90.1%

SMILES: Cc1cc(C(C)(C)C)c(O)c(C(C)(C)C)c1
- inhibition [9]: 36.2%
- inhibition [3]: 43.9%
- Activity [4]: 6%
- Activity [5]: 24.2%
- Activity [6]: 41.1%
- Activity [7]: 63.8%
- Activity [8]: 89.8%

- Activity [1]: inactive
- Activity [2]: inactive
SMILES: C=C(C)C1Cc2c(O)ccc(O[C@@H]3O[C@H](CO)[C@@H](O)[C@H](O)[C@H]3O)c21 (some centres undefined)
- Activity [4]: 5.6%
- Activity [5]: 17.5%
- Activity [6]: 27.7%
- Activity [7]: 43%
- Activity [8]: 79.9%

- Activity [1]: inactive
- Activity [2]: inactive
SMILES: CC(C)=C(CCC(=O)O)C(=O)O
- inhibition [9]: -9%
- Activity [6]: -0.5%
- Activity [7]: 3.8%
- Activity [8]: 15.3%

SMILES: OC[C@H]1O[C@@H](Oc2ccc(O)cc2)[C@H](O)[C@@H](O)[C@@H]1O
- Activity [4]: 1.9%
- Activity [5]: 18.3%
- Activity [6]: 23.5%
- Activity [7]: 52.6%
- Activity [8]: 78.6%

SMILES: COC(=O)C(CCC(=O)O)=C(C)C
- inhibition [9]: -8.6%
- Activity [6]: 3.4%
- Activity [7]: 10.3%
- Activity [8]: 35.1%

SMILES: CC(C)(O)C(O)Cc1cc(O)ccc1O (centres undefined)
- inhibition [9]: 2%
- inhibition [3]: 16.6%
- Activity [5]: 90.2%
- Activity [6]: 90.7%
- Activity [7]: 89.9%
- Activity [8]: 82.9%

- Activity [1]: inactive
- Activity [2]: inactive
SMILES: CC1(C)Oc2ccc(O)cc2CC1O (centres undefined)
- inhibition [9]: -9.8%
- inhibition [3]: 9.2%
- Activity [4]: 25.7%
- Activity [5]: 72.9%
- Activity [6]: 85.1%
- Activity [7]: 89.1%
- Activity [8]: 89.9%
